Active and inactive are the calls of the source. No cut-off for these calls is given here.
Key:
Mus musculus [1] = assay: Antidepressant-like activity in Swiss albino mouse assessed as reduction in immobility time at 0.312 to 1.25 mg/kg, ip dosed 60 mins before test measured after 6 mins by forced swim test; assay type: functional, organism-based
In short: (§1)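 Male Swiss albino mice (22–26 g), 7–12 per dose. Compounds dissolved in distilled water and given ip 60 min before test. Each mouse placed for 6 min in a glass cylinder with 10 cm of water at 23–25 °C. Immobility (floating with minimal movement) scored over the last 4 min by a blinded observer. One-way ANOVA with Bonferroni.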

Mus musculus [2] = assay: Toxicity in Swiss albino mouse assessed as effect on spontaneous locomotor activity at 0.312 to 1.25 mg/kg, ip dosed 60 mins before test measured after 2 to 6 mins; assay type: organism-based; details: in vivo
[3] = Drug metabolism in mouse liver microsomes assessed as retention time of hydroxylated metabolite at 20 uM at pH 7.4 incubated for 15 mins by UPLC/MS analysis in presence of NADPH; assay type: ADME; details: pH 7.4, 0.25 h
In short: (§2)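 Compound (20 µM) incubated with mouse liver microsomes (0.2 mg/ml) in 100 mM potassium phosphate, pH 7.4, 37 °C. Reaction started with NADPH-regenerating system; blank without NADPH run in parallel. Sampling at 5, 15, 30 and 60 min (some to 120 min), in duplicate. Levallorphan internal standard; UPLC/MS quantitation. t1/2 from ln % remaining vs time.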

[4] = Drug metabolism in mouse liver microsomes assessed as retention time of N-dealkylated metabolite at 20 uM at pH 7.4 incubated for 15 mins by UPLC/MS analysis in presence of NADPH; assay type: ADME; details: pH 7.4, 0.25 h; in short: as §2
[5] = target: D(3) dopamine receptor (Homo sapiens) (UniProt P35462); assay: […] human dopamine D3 receptor expressed in CHO cells assessed as inhibition of dopamine-induced cAMP level at 1 uM after 30 mins by HTRF method; assay type: cell-based
Chain of D(3) dopamine receptor (Homo sapiens) (P35462 whole entry): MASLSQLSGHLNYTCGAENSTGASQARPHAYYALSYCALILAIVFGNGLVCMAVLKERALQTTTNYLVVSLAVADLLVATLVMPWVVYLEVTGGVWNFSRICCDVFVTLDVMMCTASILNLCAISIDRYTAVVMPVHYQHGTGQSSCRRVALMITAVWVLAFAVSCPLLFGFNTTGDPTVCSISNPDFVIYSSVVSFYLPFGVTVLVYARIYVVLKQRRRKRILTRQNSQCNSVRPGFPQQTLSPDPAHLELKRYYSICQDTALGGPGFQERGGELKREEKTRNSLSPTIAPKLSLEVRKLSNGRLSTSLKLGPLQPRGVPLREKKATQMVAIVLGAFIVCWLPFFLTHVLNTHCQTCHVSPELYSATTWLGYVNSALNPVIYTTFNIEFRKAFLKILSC

Mus musculus [6] = assay: Antidepressant-like activity in Swiss albino mouse assessed as reduction in immobility time at 1.25 to 5 mg/kg, ip dosed 60 mins before test measured after 6 mins by forced swim test; assay type: functional, organism-based; in short: as §1
Mus musculus [7] = assay: Toxicity in Swiss albino mouse assessed as effect on spontaneous locomotor activity at 1.25 to 5 mg/kg, ip dosed 60 mins before test measured after 2 to 6 mins; assay type: organism-based; details: in vivo
Mus musculus [8] = assay: Toxicity in Swiss albino mouse assessed as effect on spontaneous locomotor activity at 1.25 mg/kg, ip dosed 60 mins before test measured after 2 to 6 mins; assay type: organism-based; details: in vivo

## CN(C1CCN(CCOc2ccccc2C(C)(C)C)CC1)S(=O)(=O)c1cnn(C)c1
Mus musculus [1]
  Activity: Active
Mus musculus [2]
  Activity: Non-toxic
[3]
  Retention_time: 4.09 min

## CN(C1CCN(CCOc2ccccc2-c2ccccc2)CC1)S(=O)(=O)c1cnn(C)c1
[4]
  Retention_time: 4.64 min
[5]
  inhibition: > 91%
Mus musculus [6]
  Activity: Active
Mus musculus [7]
  Activity: Non-toxic

## Cn1cc(S(=O)(=O)N(CC2CC2)C2CCN(CCOc3ccccc3-c3ccccc3)CC2)cn1
[4]
  Retention_time: 4.59 min
[5]
  inhibition: > 91%
Mus musculus [8]
  Activity: Non-toxic

## Cn1cc(S(=O)(=O)N(CC2CC2)C2CCN(CCOc3ccccc3C(C)(C)C)CC2)cn1
Mus musculus [8]
  Activity: Non-toxic
[3]
  Retention_time: 4.72 min
